The test system of data set [1] is Mus musculus. In words: Subcutaneous metrazole (scMet) test was conducted and median effective dose was determined at the time of peak anticonvulsant and sedative effect. The conditions noted are these: sc. In kind it is functional. The essentials:
(§1)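 Pentylenetetrazol (85 mg/kg in mice, 70 mg/kg in rats) was given subcutaneously in the posterior midline as a 0.5% solution. Compounds were in 30% PEG 400, dosed ip in male Carworth Farms no. 1 mice, or orally in mice and Sprague-Dawley rats. ED50 was read at time of peak effect, using groups of 8–16 animals and ≥3 doses giving 10–90% protection. Probit analysis gave 95% confidence intervals.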

Data set [2] relates to Mus musculus. In words: Rotarod test was used to evaluate neurotoxicity in mice. Toxicity values are reported after 0.5 h. toxicity at 300 mg/kg; - denotes no activity observed at 300 mg/kg toxic. The conditions noted are these: in vivo. In kind it is organism-based.
The subject of data set [3] is Mus musculus. In words: Rotarod test was used to evaluate neurotoxicity in mice. Toxicity values are reported after 4.0 hr toxicity at 300 mg/kg; toxic. The following applies: in vivo. Set-up: dose 300 mg/kg. Format: organism-based. On the technique in general: In the rotarod test animals must keep their balance on a rotating rod.
Data set [4] has as its system Mus musculus. The data set can be described thus: Rotarod test was used to evaluate neurotoxicity in mice. Toxicity values are reported after 0.5 hr at 300 mg/kg; Toxic. Also noted: dose 300 mg/kg. Format: organism-based. The conditions noted are these: in vivo.
In data set [5] the test system is Mus musculus. In words: Subcutaneous metrazole (scMet) test was conducted after Injecting intraperitoneally at the time of peak anticonvulsant in phase II test. Format: functional. The essentials: (§2)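 Phase II testing in male Carworth Farms no. 1 mice, ip dosing in 30% PEG 400 (0.01 mL/g). Groups of 8–16 mice received a range of doses, giving at least three points in 10–90% protection. ED50 with 95% confidence interval was fitted by probit analysis at the time of peak effect. scMet used pentylenetetrazol 85 mg/kg sc.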

The subject of data set [6] is Mus musculus. The data set can be described thus: MES test was performed after Injecting intraperitoneally at the time of peak anticonvulsant effect in phase II test. Format: functional. The following applies: ip. The procedure, abridged: as §2
For data set [7], the species on record is Mus musculus. In words: Time taken to reach peak activity was reported. Format: functional. The essentials:
(§3)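 Time of peak effect, in hours, was found separately for anticonvulsant activity and for neurotoxicity. ED50 and TD50 were then determined at those times.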

A short description of data set [8]: Median toxic dose was measured at time of peak neurologic deficit. In kind it is organism-based. The following applies: mouse, in vivo. The procedure, abridged: (§4)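 Mice dosed ip in 30% PEG 400. Minimal neurotoxicity was scored by rotorod at the time of peak neurologic deficit. Groups of 8–16 mice were used, with at least three points in the 10–90% range, and TD50 with 95% confidence interval was derived by probit analysis.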

Data set [9] can be described thus: Protective index is the ratio of TD50 and ED50 values obtained in the maximal electroshock seizure (MES) test. Format: functional. The procedure, abridged: (§5)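 Protective index = TD50/ED50. Both values are medians from groups of 8–16 animals per dose, with at least three points in the 10–90% effect range, fitted by probit analysis. Each was taken at its own time of peak effect: seizure protection for ED50, neurologic deficit for TD50.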
A general note: Protection in the maximal electroshock model is a classic sign of anticonvulsant action.

A short description of data set [10]: Protective index is the ratio of TD50 and ED50 values obtained in the subcutaneous metrazole (scMet) test. Format: functional. The essentials:
as §5

The species entered for data set [11] is Mus musculus. In words: Anticonvulsant activity was determined by injecting perorally in mice.(scMet) test was conducted. Format: functional. The procedure, abridged:
(§6)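 Oral dosing in mice, test solutions in 30% polyethylene glycol 400, 0.01 mL/g body weight. Groups of 8–16 mice received a range of doses until at least three points fell within 10–90% seizure protection.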

For data set [12], the species on record is Mus musculus. The data set can be described thus: Anticonvulsant activity was determined by injecting perorally in mice. Maximal electroshock seizure test was performed. Format: functional. The procedure, abridged:
as §6

Data set [13] in a line: Dose Injected intraperitoneally that causes death 50% of the mice within 24 hr was reported as lethal dose 50. No deaths among eight test animals at 4000 mg/kg after 24 hr in phase III test. The conditions noted are these: mouse, in vivo, ip. Format: organism-based. Set-up: dose 4000 mg/kg, route intraperitoneal.
The species named for data set [14] is Mus musculus. The data set can be described thus: Anticonvulsant activity was determined by injecting perorally in mice. Time taken to reach peak activity was reported. Format: functional. The procedure, abridged: as §3
For data set [15], the species on record is Mus musculus. The data set can be described thus: Anticonvulsant activity was determined by injecting perorally in mice. Time taken to reach peak toxicity was reported. Format: organism-based. The following applies: in vivo, po. The procedure, abridged: as §3
Data set [16] can be described thus: Median toxic dose was measured at time of peak neurologic deficit in phase II test. In kind it is organism-based. The conditions noted are these: mouse, in vivo. The procedure, abridged: as §4
Data set [17] is described as follows: Neurotoxicity was determined by injecting perorally in mice. Median toxic dose was measured. Format: toxicity, organism-based. The following applies: mouse, in vivo, po. The essentials:
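Mice dosed orally in 30% PEG 400. Neurotoxicity was scored by rotorod at the time of peak neurologic deficit. Groups of 8–16 mice were used, with at least three points in the 10–90% range, and TD50 with 95% confidence interval was derived by probit analysis.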

The species named for data set [18] is Rattus norvegicus. The data set can be described thus: Anticonvulsant activity was determined by injecting perorally in rats. (scMet) test was conducted. In kind it is functional.
For data set [19], the species on record is Rattus norvegicus. The data set can be described thus: Anticonvulsant activity was determined by injecting perorally in rats. MES test was performed. Format: functional.
The species named for data set [20] is Rattus norvegicus. The data set can be described thus: Anticonvulsant activity was determined by injecting perorally in rats. Time taken to reach peak toxicity was reported. In kind it is organism-based. The following applies: in vivo, po. The essentials:
as §3

Data set [21] is described as follows: Neurotoxicity was determined by injecting perorally in rats. In kind it is toxicity, organism-based. The following applies: rat, in vivo, po. The procedure, abridged:
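Rats dosed orally in 30% PEG 400. Neurotoxicity was assessed by positional sense and gait-and-stance tests at the time of peak deficit. TD50 with 95% confidence interval was derived by probit analysis from at least three dose points in the 10–90% range.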

For data set [22], the species on record is Rattus norvegicus. In words: Anticonvulsant activity was determined by injecting perorally in rats. Time taken to reach peak activity was reported. Format: functional. The procedure, abridged: as §3
The nature of data set [23]: Protective index is the ratio of TD50 and ED50 values obtained in the maximal electroshock seizure (MES) test in phase II test. In kind it is functional. The procedure, abridged:
as §5

Data set [24] is described as follows: Protective index is the ratio of TD50 and ED50 values obtained in the subcutaneous metrazole (scMet) test in phase II test. In kind it is functional. The procedure, abridged:
as §5

The nature of data set [25]: Time taken to reach peak activity was reported in phase II test. In kind it is functional. The procedure, abridged: (§7)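 Male Carworth Farms no. 1 mice dosed ip in 30% polyethylene glycol 400 (0.01 mL/g). Seizure protection was tested by MES and by sc pentylenetetrazol (85 mg/kg, 0.5% solution, posterior midline); neurotoxicity was tested on the rotorod. Time of peak effect is given in hours. ED50 and TD50 were determined at that time in groups of 8–16 mice.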

Data set [26] in a line: Time taken to reach peak toxicity was reported in phase II test. The essentials: as §7
Data set [27] can be described thus: Anticonvulsant activity was determined by injecting perorally in mice. Protective index is the ratio of TD50 and ED50 values obtained in the maximal electroshock seizure (MES) test. In kind it is functional. The procedure, abridged:
as §5

Data set [28] is described as follows: Anticonvulsant activity was determined by injecting perorally in mice. Protective index is the ratio of TD50 and ED50 values obtained in the subcutaneous metrazole (scMet) test. In kind it is functional. The essentials:
as §5

Data set [29] in a line: Anticonvulsant activity was determined by injecting perorally in rats. Protective index is the ratio of TD50 and ED50 values obtained in the maximal electroshock seizure (MES) test. Format: functional. The procedure, abridged:
as §5

Data set [30] in a line: Anticonvulsant activity was determined by injecting perorally in rats. Protective index is the ratio of TD50 and ED50 values obtained in the subcutaneous metrazole (scMet) test. Format: functional. The procedure, abridged:
as §5

Data set [31] concerns Mus musculus. In words: Subcutaneous metrazole (scMet) test was conducted and median effective dose was determined at the time of peak anticonvulsant and sedative effect. In kind it is functional. The conditions noted are these: sc. The essentials: as §1
Data set [32] deals with Mus musculus. The data set can be described thus: Rotarod test was used to evaluate neurotoxicity in mice. Toxicity values are reported after 0.5 h.,toxicity at 300 mg/kg; Toxic. Format: organism-based. Also noted: dose 300 mg/kg. The conditions noted are these: in vivo.

Molecules are shown by their SMILES.

Regarding `CCC1(c2ccccc2)C(=O)NCNC1=O` [PRIMIDONE], it took a dose of 58.6 mg/kg to reach the 50% effect level in data set [1] (ED50).

As to `O=C(Cc1nc2ccccc2c(=O)n1-c1ccccc1Cl)c1cccnc1`, the Activity entry in [2] is recorded as “Toxic”.

Turning to `O=C(Cc1nc2ccccc2c(=O)n1-c1ccccc1Br)c1ccncc1`, the Activity entry in data set [3] and in data set [4] was “Toxic” in each case. Further, the ED50 – broadly, the midpoint of the dose-response relation – in data set [5] came out at 19 mg/kg; in data set [6], 136 mg/kg. Moreover, the TPE in data set [7] amounted to 1 h. In addition, the TD50 (in general, the dose at which the toxic effect under study appears in half of the subjects) in data set [8] was over 2000 mg/kg. The values for the PI in data set [9] and in [10] were over 14.7 and over 105, respectively.

Regarding `Cc1ccccc1-n1c(CC(=O)c2ccncc2)nc2ccccc2c1=O`, the ED50 came to 100 mg/kg in [5]; 148 mg/kg in data set [6]; 15 mg/kg in [11]; 27.1 mg/kg in [12]; 2.57 mg/kg in data set [18]; 1.73 mg/kg in data set [19]. Moreover, in data set [13], the LD50 – broadly, the dose at which mortality reaches 50% – at 24 h is over 4000 mg/kg. The TPE was found to be 2 h in [14]; 0.5 h in [15]; 4 h in data set [20]; 4 h in [22]; 2 h in data set [25]; 2 h in data set [26]. The TD50 in [16] stood at 561 mg/kg; in data set [17], 67.6 mg/kg; in [21] it was 2.89 mg/kg. Besides, the PI was determined as 3.8 in data set [23]; 5.6 in data set [24]; 2.5 in data set [27]; 4.5 in data set [28]; 1.7 in [29]; 1.1 in data set [30].

For the compound `CCC1(c2ccccc2)NC(=O)N(C)C1=O` (centres undefined) [MEPHENYTOIN], the ED50 in data set [31] was found to be 30.5 mg/kg.

Turning to `O=C(Cc1nc2ccccc2c(=O)n1-c1ccc(Br)cc1)c1ccncc1`, the Activity result in data set [32] was “Toxic”.
